Source: the RNAGym collection of RNA variant scans (doi:10.1038/s41586-018-0170-7)

B1: tRNA (parent)
chain: GUUCCGUUGGCGUAAUGGUAACGCGUCUCCCUCCUAAGGAGAAGACUGCGGGUUCGAGUCCCGUACGGAACG

Variants of: B1
Experiment: yeast fitness, log relative to wild type (ln ratio); higher = fitter; tRNA-Arg(CCU), competitive growth, 37 C, 1 M NaCl
Method in brief: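 In BY4742 missing the chromosomal gene, a combinatorial tRNA-Arg(CCU) variant library was maintained on a HIS3 centromeric plasmid. Selection ran ~6.5 generations (~26.5 h) in SC-HIS 1M NaCl at 37 °C, following 4 generations in SC-HIS at 30 °C, with three outputs per input and variant counts by 125 bp paired-end Illumina sequencing. Fitness is the natural log of a genotype's generations relative to the wild type's, with generations taken as inverse-variance-weighted, OD-scaled log2 output/input frequency.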

| Variant | yeast fitness (ln) |
| --- | --- |
| AGUCCUUUGGCGUAAUGGUAACGCGUUUCCCUCCUAAGGAGACGACUGCGGGUUCGAGUCCCGUAUGGGUUG [G1A U2G G6U C27U A43C C66U A69G A70U C71U] | -0.54 |
| GCUCCUUUGGCGUAAUGGUAACGCGUCUCCCUCCUAAGGAGAAGACUGCGGGUUCGAGUCCCGUAAGGGUCG [U2C G6U C66A A69G A70U] | -0.25 |
| GUUCCGUUGGCGUAAUGGUAACGCGUCUCCCUCCUAAGGAGAAGACUGCGGGUUCGAGUCCCGUAUGGAUCG [C66U A70U] | -0.0848 |
| GUUCCGUUGGCGUAAUGGUAACGCGUCUCCCUCCUAAGGAGAAGACUGCGGGUUCGAGUCCCGUACGGGUCG [A69G A70U] | -0.0431 |
| AUUCCUUUGGCGUAAUGGUAACGCGUCUCCCUCCUAAGGAGACGAUUGCGGGUUCGAGUCCCGUAAGGAUCG [G1A G6U A43C C46U C66A A70U] | -0.242 |
| GGUCCUUUGGCGUAAUGGUAACGCGUUUCCCUCCUAAGGAGAAGAUUGCGGGUUCGAGUCCCGUAAGGAGUG [U2G G6U C27U C46U C66A A70G C71U] | -0.168 |
| GCUCCGUUGGCGUAAUGGUAACGCGUUUCCCUCCUAAGGAGACGAUUGCGGGUUCGAGUCCCGUAAGGGAUG [U2C C27U A43C C46U C66A A69G C71U] | -0.41 |
| GUUCCGUUGGCGUAAUGGUAACGCGUUUCCCUCCUAAGGAGAAGACUGCGGGUUCGAGUCCCGUAUGGGAUG [C27U C66U A69G C71U] | -0.313 |
| GGUCCGUUGGCGUAAUGGUAACGCGUCUCCCUCCUAAGGAGACGACUGCGGGUUCGAGUCCCGUAUGGAGCG [U2G A43C C66U A70G] | -0.156 |
| ACUCCGUUGGCGUAAUGGUAACGCGUUUCCCUCCUAAGGAGAAGACUGCGGGUUCGAGUCCCGUACGGAGCG [G1A U2C C27U A70G] | -0.0624 |
| AGUCCUUUGGCGUAAUGGUAACGCGUCUCCCUCCUAAGGAGACGAUUGCGGGUUCGAGUCCCGUAUGGGGUG [G1A U2G G6U A43C C46U C66U A69G A70G C71U] | -0.371 |
| AUUCCUUUGGCGUAAUGGUAACGCGUCUCCCUCCUAAGGAGACGACUGCGGGUUCGAGUCCCGUAAGGGUUG [G1A G6U A43C C66A A69G A70U C71U] | -0.344 |
| GUUCCUUUGGCGUAAUGGUAACGCGUUUCCCUCCUAAGGAGACGAUUGCGGGUUCGAGUCCCGUAUGGGUCG [G6U C27U A43C C46U C66U A69G A70U] | -0.416 |
| GUUCCAUUGGCGUAAUGGUAACGCGUCUCCCUCCUAAGGAGACGAUUGCGGGUUCGAGUCCCGUAAGGAAUG [G6A A43C C46U C66A C71U] | -0.229 |
| AUUCCAUUGGCGUAAUGGUAACGCGUUUCCCUCCUAAGGAGAAGAUUGCGGGUUCGAGUCCCGUACGGGGUG [G1A G6A C27U C46U A69G A70G C71U] | -0.316 |
| ACUCCUUUGGCGUAAUGGUAACGCGUUUCCCUCCUAAGGAGACGAUUGCGGGUUCGAGUCCCGUAAGGAUCG [G1A U2C G6U C27U A43C C46U C66A A70U] | -0.0771 |
| GUUCCGUUGGCGUAAUGGUAACGCGUUUCCCUCCUAAGGAGAAGAUUGCGGGUUCGAGUCCCGUAAGGAACG [C27U C46U C66A] | -0.0465 |
| GCUCCUUUGGCGUAAUGGUAACGCGUCUCCCUCCUAAGGAGAAGACUGCGGGUUCGAGUCCCGUAAGGGUUG [U2C G6U C66A A69G A70U C71U] | -0.487 |
| GGUCCAUUGGCGUAAUGGUAACGCGUUUCCCUCCUAAGGAGACGAUUGCGGGUUCGAGUCCCGUAUGGAGCG [U2G G6A C27U A43C C46U C66U A70G] | -0.143 |

| Variant | yeast fitness (ln) |
| --- | --- |
| GCUCCAUUGGCGUAAUGGUAACGCGUCUCCCUCCUAAGGAGAAGAUUGCGGGUUCGAGUCCCGUACGGGUCG [U2C G6A C46U A69G A70U] | -0.084 |
| GUUCCUUUGGCGUAAUGGUAACGCGUCUCCCUCCUAAGGAGACGAUUGCGGGUUCGAGUCCCGUAUGGGGCG [G6U A43C C46U C66U A69G A70G] | -0.313 |
| GGUCCUUUGGCGUAAUGGUAACGCGUUUCCCUCCUAAGGAGACGAUUGCGGGUUCGAGUCCCGUAAGGGGUG [U2G G6U C27U A43C C46U C66A A69G A70G C71U] | -0.279 |
| GCUCCAUUGGCGUAAUGGUAACGCGUUUCCCUCCUAAGGAGAAGAUUGCGGGUUCGAGUCCCGUACGGGGCG [U2C G6A C27U C46U A69G A70G] | -0.236 |
| GGUCCGUUGGCGUAAUGGUAACGCGUUUCCCUCCUAAGGAGACGAUUGCGGGUUCGAGUCCCGUAAGGAGCG [U2G C27U A43C C46U C66A A70G] | -0.16 |
| AUUCCGUUGGCGUAAUGGUAACGCGUCUCCCUCCUAAGGAGACGAUUGCGGGUUCGAGUCCCGUACGGGGCG [G1A A43C C46U A69G A70G] | -0.104 |
| AGUCCUUUGGCGUAAUGGUAACGCGUCUCCCUCCUAAGGAGAAGAUUGCGGGUUCGAGUCCCGUACGGAUCG [G1A U2G G6U C46U A70U] | -0.246 |
| ACUCCAUUGGCGUAAUGGUAACGCGUUUCCCUCCUAAGGAGACGAUUGCGGGUUCGAGUCCCGUAUGGGGUG [G1A U2C G6A C27U A43C C46U C66U A69G A70G C71U] | -0.0617 |
| GUUCCGUUGGCGUAAUGGUAACGCGUCUCCCUCCUAAGGAGAAGACUGCGGGUUCGAGUCCCGUAUGGAACG [C66U] | -0.017 |
| AGUCCAUUGGCGUAAUGGUAACGCGUCUCCCUCCUAAGGAGAAGAUUGCGGGUUCGAGUCCCGUACGGGGCG [G1A U2G G6A C46U A69G A70G] | -0.251 |
| GGUCCUUUGGCGUAAUGGUAACGCGUCUCCCUCCUAAGGAGAAGAUUGCGGGUUCGAGUCCCGUACGGAUUG [U2G G6U C46U A70U C71U] | -0.461 |
| AUUCCGUUGGCGUAAUGGUAACGCGUUUCCCUCCUAAGGAGACGAUUGCGGGUUCGAGUCCCGUAUGGGGUG [G1A C27U A43C C46U C66U A69G A70G C71U] | -0.347 |
| GCUCCGUUGGCGUAAUGGUAACGCGUCUCCCUCCUAAGGAGAAGAUUGCGGGUUCGAGUCCCGUAUGGGAUG [U2C C46U C66U A69G C71U] | -0.145 |
| GUUCCAUUGGCGUAAUGGUAACGCGUCUCCCUCCUAAGGAGAAGAUUGCGGGUUCGAGUCCCGUACGGAGCG [G6A C46U A70G] | -0.226 |
| GGUCCGUUGGCGUAAUGGUAACGCGUCUCCCUCCUAAGGAGAAGAUUGCGGGUUCGAGUCCCGUAUGGGUUG [U2G C46U C66U A69G A70U C71U] | -0.349 |
| ACUCCGUUGGCGUAAUGGUAACGCGUCUCCCUCCUAAGGAGACGAUUGCGGGUUCGAGUCCCGUACGGAAUG [G1A U2C A43C C46U C71U] | -0.0678 |
| GUUCCGUUGGCGUAAUGGUAACGCGUCUCCCUCCUAAGGAGACGACUGCGGGUUCGAGUCCCGUAAGGGUUG [A43C C66A A69G A70U C71U] | -0.398 |
| GGUCCAUUGGCGUAAUGGUAACGCGUUUCCCUCCUAAGGAGACGACUGCGGGUUCGAGUCCCGUAAGGAACG [U2G G6A C27U A43C C66A] | -0.237 |
| AGUCCUUUGGCGUAAUGGUAACGCGUCUCCCUCCUAAGGAGACGACUGCGGGUUCGAGUCCCGUAAGGAUCG [G1A U2G G6U A43C C66A A70U] | -0.282 |
